ChEMBL document CHEMBL4261656, “Screening, synthesis, crystal structure, and molecular basis of 6-amino-4-phenyl-1,4-dihydropyrano[2,3-c]pyrazole-5-carbonitriles as novel AKR1C3 inhibitors” (Bioorg Med Chem, 2018)

Each compound was assayed against T1, Aldo-keto reductase family 1 member C3 (Homo sapiens, UniProt P42330) (assay: Inhibition of recombinant human AKR1C3 expressed in Escherichia coli BL21 cells in presence of 9,10-phenanthrenequinone and NADPH by fluorescence assay).
T1 sequence (P42330 whole entry): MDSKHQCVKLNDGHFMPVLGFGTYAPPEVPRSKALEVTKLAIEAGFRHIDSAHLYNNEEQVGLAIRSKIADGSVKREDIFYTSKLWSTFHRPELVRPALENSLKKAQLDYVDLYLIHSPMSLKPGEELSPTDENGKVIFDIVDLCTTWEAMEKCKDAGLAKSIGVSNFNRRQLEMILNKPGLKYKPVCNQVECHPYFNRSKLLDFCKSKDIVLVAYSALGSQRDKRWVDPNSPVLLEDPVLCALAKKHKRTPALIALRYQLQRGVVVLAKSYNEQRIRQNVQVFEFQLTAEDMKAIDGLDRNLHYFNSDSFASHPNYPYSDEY

Compound	IC50
CCCCCCCc1n[nH]c2c1C(c1cc(OC)c(O)c([N+](=O)[O-])c1)C(C#N)=C(N)O2 (stereo unspecified)	684 nM
CCCc1nn(C2CCCC2)c2c1C(c1cc(OC)c(O)c([N+](=O)[O-])c1)C(C#N)=C(N)O2 (stereo unspecified)	1830 nM
COc1cc(C2C(C#N)=C(N)Oc3[nH]nc(CCC4CCCC4)c32)cc([N+](=O)[O-])c1O (stereo unspecified)	237 nM
Cc1[nH][nH]c(=O)c1C(c1ccc(OS(=O)(=O)c2ccc(F)cc2)cc1)c1c(C)[nH][nH]c1=O	15200 nM
COc1cc(C2C(C#N)=C(N)Oc3[nH]nc(CCC4CCCCC4)c32)cc([N+](=O)[O-])c1O (stereo unspecified)	287 nM
COc1cc(C2C(C#N)=C(N)Oc3[nH]nc(CCC(C)C)c32)cc([N+](=O)[O-])c1O (stereo unspecified)	676 nM
O=C1C=C/C(=C\NNc2nc(N3CCOCC3)nc(N3CCOCC3)n2)C=C1[N+](=O)[O-]	1460 nM
CCCc1nn(C)c2c1C(c1cc(OC)c(O)c([N+](=O)[O-])c1)C(C#N)=C(N)O2 (stereo unspecified)	510 nM
O=C(O)c1ccc2c(c1)C(=O)N(c1nccs1)C2=O	24200 nM
COc1cc(C2C(C#N)=C(N)Oc3[nH]nc(CCCC(C)C)c32)cc([N+](=O)[O-])c1O (stereo unspecified)	730 nM
COc1cc(C2C(C#N)=C(N)Oc3[nH]nc(CC(C)(C)C)c32)cc([N+](=O)[O-])c1O (stereo unspecified)	480 nM
CCCCCCc1n[nH]c2c1C(c1cc(OC)c(O)c([N+](=O)[O-])c1)C(C#N)=C(N)O2 (stereo unspecified)	168 nM
CCCc1n[nH]c2c1C(c1ccc(O)c(O)c1)C(C#N)=C(N)O2 (stereo unspecified)	3960 nM
Cc1ccc(Cl)c(Nc2ccccc2C(=O)O)c1Cl [MECLOFENAMIC ACID]	512 nM
CCCc1n[nH]c2c1C(c1ccc(O)c([N+](=O)[O-])c1)C(C#N)=C(N)O2 (stereo unspecified)	278 nM
O=[N+]([O-])c1ccc(COP(=O)(O)OCc2ccc([N+](=O)[O-])cc2)cc1	7220 nM
Nc1cc(O)nc(/C=C/c2cccc(Cl)c2)c1	5540 nM

These compounds were tested against T2, Aldo-keto reductase family 1 member C3 (Homo sapiens) (UniProt P42330) (assay: Inhibition of recombinant human AKR1C3 expressed in Escherichia coli BL21 cells at 25 uM in presence of 9,10-phenanthrenequinone and NADPH by fluorescence assay).
T2 sequence (whole entry): T1 sequence (P42330 whole entry)
In short: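 Single-point screen of in-house library compounds at 25 µM, run in triplicate, against purified recombinant AKR1C3 (0.33 µM) from E. coli BL21. Conditions were 0.1 M phosphate pH 6.0, 0.15 mM NADPH, 8.0 µM PQ and 1% DMSO. Percent inhibition came from initial rates of NADPH fluorescence decrease (ex 340/em 460 nm).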

Compound	inhibition
CCCCCCCc1n[nH]c2c1C(c1cc(OC)c(O)c([N+](=O)[O-])c1)C(C#N)=C(N)O2 (stereo unspecified)	> 50%
CCCc1nn(C2CCCC2)c2c1C(c1cc(OC)c(O)c([N+](=O)[O-])c1)C(C#N)=C(N)O2 (stereo unspecified)	> 50%
COc1cc(C2C(C#N)=C(N)Oc3[nH]nc(CCC4CCCC4)c32)cc([N+](=O)[O-])c1O (stereo unspecified)	> 50%
Cc1[nH][nH]c(=O)c1C(c1ccc(OS(=O)(=O)c2ccc(F)cc2)cc1)c1c(C)[nH][nH]c1=O	> 50%
COc1cc(C2C(C#N)=C(N)Oc3[nH]nc(CCC4CCCCC4)c32)cc([N+](=O)[O-])c1O (stereo unspecified)	> 50%
COc1cc(C2C(C#N)=C(N)Oc3[nH]nc(CCC(C)C)c32)cc([N+](=O)[O-])c1O (stereo unspecified)	> 50%
O=C1C=C/C(=C\NNc2nc(N3CCOCC3)nc(N3CCOCC3)n2)C=C1[N+](=O)[O-]	> 50%
CCCc1nn(C)c2c1C(c1cc(OC)c(O)c([N+](=O)[O-])c1)C(C#N)=C(N)O2 (stereo unspecified)	> 50%
O=C(O)c1ccc2c(c1)C(=O)N(c1nccs1)C2=O	> 50%
COc1cc(C2C(C#N)=C(N)Oc3[nH]nc(CCCC(C)C)c32)cc([N+](=O)[O-])c1O (stereo unspecified)	> 50%
COc1cc(C2C(C#N)=C(N)Oc3[nH]nc(CC(C)(C)C)c32)cc([N+](=O)[O-])c1O (stereo unspecified)	> 50%
CCCCCCc1n[nH]c2c1C(c1cc(OC)c(O)c([N+](=O)[O-])c1)C(C#N)=C(N)O2 (stereo unspecified)	> 50%
CCCc1n[nH]c2c1C(c1ccc(O)c(O)c1)C(C#N)=C(N)O2 (stereo unspecified)	> 50%
CCCc1n[nH]c2c1C(c1ccc(O)c([N+](=O)[O-])c1)C(C#N)=C(N)O2 (stereo unspecified)	> 50%
O=[N+]([O-])c1ccc(COP(=O)(O)OCc2ccc([N+](=O)[O-])cc2)cc1	> 50%
Nc1cc(O)nc(/C=C/c2cccc(Cl)c2)c1	> 50%

These compounds were tested against T3, Aldo-keto reductase family 1 member C1 (Homo sapiens, UniProt Q04828) (assay: Inhibition of recombinant human AKR1C1 expressed in Escherichia coli BL21 cells in presence of 9,10-phenanthrenequinone and NADPH by fluorescence assay).
T3 sequence (Q04828 whole entry): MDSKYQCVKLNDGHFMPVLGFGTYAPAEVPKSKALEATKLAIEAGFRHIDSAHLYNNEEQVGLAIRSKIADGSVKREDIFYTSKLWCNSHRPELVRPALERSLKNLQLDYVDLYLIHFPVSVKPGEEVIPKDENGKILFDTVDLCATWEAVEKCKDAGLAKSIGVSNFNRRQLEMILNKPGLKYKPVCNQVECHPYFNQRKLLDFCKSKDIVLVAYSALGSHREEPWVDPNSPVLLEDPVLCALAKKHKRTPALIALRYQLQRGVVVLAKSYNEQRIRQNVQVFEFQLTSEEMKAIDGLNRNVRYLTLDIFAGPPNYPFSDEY

Compound	IC50
CCCCCCCc1n[nH]c2c1C(c1cc(OC)c(O)c([N+](=O)[O-])c1)C(C#N)=C(N)O2 (stereo unspecified)	1200 nM
CCCc1nn(C2CCCC2)c2c1C(c1cc(OC)c(O)c([N+](=O)[O-])c1)C(C#N)=C(N)O2 (stereo unspecified)	1050 nM
COc1cc(C2C(C#N)=C(N)Oc3[nH]nc(CCC4CCCC4)c32)cc([N+](=O)[O-])c1O (stereo unspecified)	433 nM
COc1cc(C2C(C#N)=C(N)Oc3[nH]nc(CCC4CCCCC4)c32)cc([N+](=O)[O-])c1O (stereo unspecified)	443 nM
COc1cc(C2C(C#N)=C(N)Oc3[nH]nc(CCC(C)C)c32)cc([N+](=O)[O-])c1O (stereo unspecified)	870 nM
O=C1C=C/C(=C\NNc2nc(N3CCOCC3)nc(N3CCOCC3)n2)C=C1[N+](=O)[O-]	9870 nM
CCCc1nn(C)c2c1C(c1cc(OC)c(O)c([N+](=O)[O-])c1)C(C#N)=C(N)O2 (stereo unspecified)	462 nM
COc1cc(C2C(C#N)=C(N)Oc3[nH]nc(CCCC(C)C)c32)cc([N+](=O)[O-])c1O (stereo unspecified)	1210 nM
COc1cc(C2C(C#N)=C(N)Oc3[nH]nc(CC(C)(C)C)c32)cc([N+](=O)[O-])c1O (stereo unspecified)	844 nM
CCCCCCc1n[nH]c2c1C(c1cc(OC)c(O)c([N+](=O)[O-])c1)C(C#N)=C(N)O2 (stereo unspecified)	534 nM
CCCc1n[nH]c2c1C(c1ccc(O)c(O)c1)C(C#N)=C(N)O2 (stereo unspecified)	5090 nM
Cc1ccc(Cl)c(Nc2ccccc2C(=O)O)c1Cl [MECLOFENAMIC ACID]	740 nM
CCCc1n[nH]c2c1C(c1ccc(O)c([N+](=O)[O-])c1)C(C#N)=C(N)O2 (stereo unspecified)	661 nM
